From ChEMBL document CHEMBL5033998, “Discovery of DDO-2213 as a Potent and Orally Bioavailable Inhibitor of the WDR5-Mixed Lineage Leukemia 1 Protein-Protein Interaction for the Treatment of MLL Fusion Leukemia” (J Med Chem, 2021)
Calls of active or inactive are those of the source. The rule behind the calls is not given here.

How the values were obtained:
[1] = target: T1, Histone-lysine N-methyltransferase 2A (Homo sapiens, UniProt Q03164); experiment: Inhibition of MLL1 (unknown origin) in human MV4-11 cells assessed as decrease in H3Kme2 level at 1 to 10 uM measured after 7 days by Western blot analysis; format: cell-based
T1 sequence (Q03164 1-2718 limits assumed): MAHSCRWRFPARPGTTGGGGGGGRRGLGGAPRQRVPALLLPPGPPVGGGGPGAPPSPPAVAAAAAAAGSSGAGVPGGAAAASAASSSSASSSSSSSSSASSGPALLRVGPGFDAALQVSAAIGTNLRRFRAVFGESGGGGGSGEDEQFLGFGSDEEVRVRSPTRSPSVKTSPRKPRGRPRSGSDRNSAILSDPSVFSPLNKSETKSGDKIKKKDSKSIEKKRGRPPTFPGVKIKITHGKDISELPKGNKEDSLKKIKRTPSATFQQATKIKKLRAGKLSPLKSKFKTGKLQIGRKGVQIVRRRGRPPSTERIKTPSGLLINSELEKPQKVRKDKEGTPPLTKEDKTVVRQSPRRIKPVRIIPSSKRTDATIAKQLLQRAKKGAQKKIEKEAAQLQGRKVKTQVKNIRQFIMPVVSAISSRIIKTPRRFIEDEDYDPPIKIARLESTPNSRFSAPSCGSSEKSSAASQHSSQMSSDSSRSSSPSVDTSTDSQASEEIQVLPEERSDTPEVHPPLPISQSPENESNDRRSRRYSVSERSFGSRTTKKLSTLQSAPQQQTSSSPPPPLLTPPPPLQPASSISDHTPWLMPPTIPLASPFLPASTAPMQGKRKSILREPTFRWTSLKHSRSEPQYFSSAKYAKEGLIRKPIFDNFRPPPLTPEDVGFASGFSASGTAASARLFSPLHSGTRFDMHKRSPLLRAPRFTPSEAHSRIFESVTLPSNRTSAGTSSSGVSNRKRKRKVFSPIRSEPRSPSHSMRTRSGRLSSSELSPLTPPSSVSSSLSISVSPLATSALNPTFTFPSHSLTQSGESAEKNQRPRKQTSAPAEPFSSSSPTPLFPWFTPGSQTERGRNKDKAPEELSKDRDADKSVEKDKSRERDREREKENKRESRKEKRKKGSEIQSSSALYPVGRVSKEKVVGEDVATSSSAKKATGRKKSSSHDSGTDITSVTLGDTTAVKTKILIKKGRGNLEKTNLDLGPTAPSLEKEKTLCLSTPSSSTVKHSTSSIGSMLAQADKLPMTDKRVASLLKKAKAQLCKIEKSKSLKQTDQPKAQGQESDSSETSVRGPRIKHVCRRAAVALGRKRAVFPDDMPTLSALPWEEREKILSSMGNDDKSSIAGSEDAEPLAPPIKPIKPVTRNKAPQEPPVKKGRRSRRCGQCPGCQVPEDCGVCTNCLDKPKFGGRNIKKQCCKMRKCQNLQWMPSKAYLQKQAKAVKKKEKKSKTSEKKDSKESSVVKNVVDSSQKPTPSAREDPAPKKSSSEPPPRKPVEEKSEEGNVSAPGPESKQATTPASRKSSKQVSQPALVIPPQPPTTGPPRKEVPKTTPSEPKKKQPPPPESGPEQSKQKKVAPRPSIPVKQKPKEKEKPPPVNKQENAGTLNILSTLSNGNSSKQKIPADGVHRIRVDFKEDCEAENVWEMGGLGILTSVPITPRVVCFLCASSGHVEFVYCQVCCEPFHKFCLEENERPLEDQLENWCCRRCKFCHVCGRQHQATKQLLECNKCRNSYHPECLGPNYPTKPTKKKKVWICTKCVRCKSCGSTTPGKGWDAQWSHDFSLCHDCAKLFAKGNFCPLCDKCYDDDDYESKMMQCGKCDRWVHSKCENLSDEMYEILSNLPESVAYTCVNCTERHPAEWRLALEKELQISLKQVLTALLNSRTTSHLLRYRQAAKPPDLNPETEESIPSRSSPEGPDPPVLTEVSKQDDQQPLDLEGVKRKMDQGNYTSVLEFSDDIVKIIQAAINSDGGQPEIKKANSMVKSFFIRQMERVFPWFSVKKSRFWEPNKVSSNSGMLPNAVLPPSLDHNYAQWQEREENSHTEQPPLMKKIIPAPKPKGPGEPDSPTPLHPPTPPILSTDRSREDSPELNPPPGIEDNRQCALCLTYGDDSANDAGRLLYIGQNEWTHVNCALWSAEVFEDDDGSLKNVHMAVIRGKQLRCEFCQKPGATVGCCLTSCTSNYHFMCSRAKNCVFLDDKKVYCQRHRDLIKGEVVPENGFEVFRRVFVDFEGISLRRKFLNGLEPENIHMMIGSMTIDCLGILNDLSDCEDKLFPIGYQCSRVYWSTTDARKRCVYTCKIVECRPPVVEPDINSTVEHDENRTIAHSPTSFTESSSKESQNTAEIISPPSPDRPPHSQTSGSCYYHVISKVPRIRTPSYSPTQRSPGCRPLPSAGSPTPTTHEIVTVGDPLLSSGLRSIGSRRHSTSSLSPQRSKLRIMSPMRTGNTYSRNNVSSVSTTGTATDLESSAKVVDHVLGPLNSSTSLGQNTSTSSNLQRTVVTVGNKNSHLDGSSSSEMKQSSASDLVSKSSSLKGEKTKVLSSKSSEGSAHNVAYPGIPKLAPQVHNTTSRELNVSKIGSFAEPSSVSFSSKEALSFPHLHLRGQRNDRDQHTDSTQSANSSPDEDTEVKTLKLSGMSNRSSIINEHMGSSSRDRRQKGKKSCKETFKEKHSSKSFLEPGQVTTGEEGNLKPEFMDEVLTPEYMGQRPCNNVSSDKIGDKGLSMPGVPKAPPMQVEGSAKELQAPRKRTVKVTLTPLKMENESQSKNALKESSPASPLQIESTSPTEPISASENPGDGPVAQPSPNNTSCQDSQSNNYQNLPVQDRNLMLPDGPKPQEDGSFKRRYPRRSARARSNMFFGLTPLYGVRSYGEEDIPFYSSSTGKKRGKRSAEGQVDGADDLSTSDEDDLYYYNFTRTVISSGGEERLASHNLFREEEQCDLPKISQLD
T1 sequence (Q03164 2719-3969 limits assumed): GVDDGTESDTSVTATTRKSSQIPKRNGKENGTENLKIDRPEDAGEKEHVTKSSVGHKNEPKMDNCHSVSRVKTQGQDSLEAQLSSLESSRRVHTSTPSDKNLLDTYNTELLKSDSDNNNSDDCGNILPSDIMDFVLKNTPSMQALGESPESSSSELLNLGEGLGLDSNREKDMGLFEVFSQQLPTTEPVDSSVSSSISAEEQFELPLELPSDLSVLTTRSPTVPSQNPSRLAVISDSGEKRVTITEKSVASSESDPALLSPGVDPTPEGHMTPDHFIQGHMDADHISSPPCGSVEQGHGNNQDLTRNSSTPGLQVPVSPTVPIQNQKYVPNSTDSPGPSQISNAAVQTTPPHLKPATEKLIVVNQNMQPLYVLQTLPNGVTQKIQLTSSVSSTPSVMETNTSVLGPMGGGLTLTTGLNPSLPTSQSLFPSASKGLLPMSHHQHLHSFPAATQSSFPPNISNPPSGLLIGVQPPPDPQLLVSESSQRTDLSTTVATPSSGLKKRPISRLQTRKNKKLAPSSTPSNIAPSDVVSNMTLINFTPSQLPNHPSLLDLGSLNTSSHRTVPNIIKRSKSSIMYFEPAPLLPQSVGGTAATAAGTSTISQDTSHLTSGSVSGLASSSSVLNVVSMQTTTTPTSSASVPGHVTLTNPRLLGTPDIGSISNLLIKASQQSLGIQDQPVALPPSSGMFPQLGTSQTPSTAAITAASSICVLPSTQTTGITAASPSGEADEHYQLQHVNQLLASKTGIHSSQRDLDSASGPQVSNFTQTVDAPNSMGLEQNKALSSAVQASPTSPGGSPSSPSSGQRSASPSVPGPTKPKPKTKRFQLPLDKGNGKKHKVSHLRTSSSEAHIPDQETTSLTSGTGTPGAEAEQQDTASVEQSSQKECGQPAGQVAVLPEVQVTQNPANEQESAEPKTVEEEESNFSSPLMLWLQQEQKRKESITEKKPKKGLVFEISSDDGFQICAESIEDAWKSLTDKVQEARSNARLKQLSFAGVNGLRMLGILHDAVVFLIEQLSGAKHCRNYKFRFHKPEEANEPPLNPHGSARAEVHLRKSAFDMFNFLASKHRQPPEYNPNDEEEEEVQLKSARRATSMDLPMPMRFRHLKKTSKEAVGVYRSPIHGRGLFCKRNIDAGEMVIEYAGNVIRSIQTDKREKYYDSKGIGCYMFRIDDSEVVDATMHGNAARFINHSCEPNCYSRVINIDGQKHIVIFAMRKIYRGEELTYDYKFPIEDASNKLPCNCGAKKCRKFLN
Outline: (§1)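 MV4-11 cells exposed to 1, 2.5, 5 and 10 μM; H3K4me1/me2/me3 assessed by Western blot with histone H3 as loading control. Blots blocked in 1% BSA 1 h, primary antibody overnight at 4 °C, DyLight 800 secondary 1 h at 37 °C, infrared imaging.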

[2] = target: Histone-lysine N-methyltransferase 2A/WDR5 (Homo sapiens, UniProt P61964); experiment: Inhibition of MLL1-WDR5 (unknown origin) protein-protein interaction using Thr-FAM as probe by fluorescence polarization competition assay
Outline: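 Competitive FP with WDR5 and 10mer-Thr-FAM probe in 100 mM KH2PO4, 25 mM KCl, 0.01% Triton X-100, pH 6.5; read at λex 485 ± 25 nm, λem 535 ± 25 nm. IC50 from three independent replicates ± SD.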

K562 = experiment: Antiproliferative activity against human K562 cells assessed as cell viability incubated for 72 hrs by CCK8 assay; format: functional, cell-based; conditions: K562, 72 h
Outline: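 Cells seeded at 3000–6000 per well, exposed to inhibitor at several concentrations for 72 h; viability read with CCK8 kit. MV4-11 and K562 grown in modified IMDM + 10% FBS, pen/strep; MOLM-13 in RPMI-1640 + 10% FBS; HUVEC in modified DMEM + 10% FBS; 37 °C, 5% CO2. IC50 as mean ± SD of three independent experiments.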

[3] = target: Histone-lysine N-methyltransferase, H3 lysine-79 specific (Homo sapiens, UniProt Q8TEK3); experiment: Inhibition of DOT1L (unknown origin) assessed as effect on H3K79 methylation incubated for 30 mins by Alphascreen assay
Outline: (§2)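 AlphaScreen: enzyme, SAM and compound mixed in 10 mM PBS for 30 min at room temperature; acceptor beads and substrate antibody added, 30 min at room temperature, then streptavidin donor beads; read on AlphaScreen reader.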

[4] = target: Protein arginine N-methyltransferase 5 (Homo sapiens, UniProt O14744); experiment: Inhibition of PRMT5 (unknown origin) assessed as effect on H3R8/H4R3 methylation incubated for 30 mins by Alphascreen assay; outline: as §2
Protein arginine N-methyltransferase 5, sequence (O14744 whole entry): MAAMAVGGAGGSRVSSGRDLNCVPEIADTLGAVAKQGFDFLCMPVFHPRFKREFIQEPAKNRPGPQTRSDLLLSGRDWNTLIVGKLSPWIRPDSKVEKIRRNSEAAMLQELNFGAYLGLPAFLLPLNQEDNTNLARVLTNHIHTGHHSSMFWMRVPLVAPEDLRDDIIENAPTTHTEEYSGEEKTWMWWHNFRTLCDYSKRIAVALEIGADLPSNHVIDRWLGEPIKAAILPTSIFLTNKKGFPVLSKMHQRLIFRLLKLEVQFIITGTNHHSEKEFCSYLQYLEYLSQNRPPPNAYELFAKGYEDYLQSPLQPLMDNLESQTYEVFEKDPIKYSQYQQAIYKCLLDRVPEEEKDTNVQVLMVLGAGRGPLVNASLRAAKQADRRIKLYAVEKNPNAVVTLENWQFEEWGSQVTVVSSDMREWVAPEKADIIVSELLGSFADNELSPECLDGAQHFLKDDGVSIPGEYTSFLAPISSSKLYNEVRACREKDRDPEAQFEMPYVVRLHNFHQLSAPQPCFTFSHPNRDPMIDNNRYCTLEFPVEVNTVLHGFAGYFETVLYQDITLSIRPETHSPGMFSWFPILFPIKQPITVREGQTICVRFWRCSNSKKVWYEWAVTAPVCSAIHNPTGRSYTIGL

[5] = Metabolic stability in rat liver microsomes assessed as half life at 1 uM in presence of NADPH by LC-MS/MS analysis; format: ADME, Microsome
Outline: (§3)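 Compound at 1 μM preincubated 5 min at 37 °C with human or rat liver microsomes (0.7 mg/mL) in 100 mM PBS pH 7.4; reaction started with 1 mM NADPH.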

[6] = Metabolic stability in rat liver microsomes assessed as clearance at 1 uM in presence of NADPH by LC-MS/MS analysis; format: ADME, Microsome; outline: as §3
[7] = Cmax in Sprague-Dawley rat at 10 mg/kg, po measured upto 24 hrs by LC-MS/MS analysis; format: ADME, organism-based; set-up: route oral, dose 10 mg/kg, time <=24; conditions: in vivo
Outline: (§4)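 Male SD rats, 6–8 weeks, 220 ± 30 g; single oral dose 10 mg/kg (n = 3). Plasma sampled at 0, 0.25, 0.5, 1, 2, 4, 6, 8 and 24 h, stored at −80 °C, quantified by LC-MS/MS; parameters reported as mean ± SEM.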

[8] = AUC (0 to t) in Sprague-Dawley rat at 10 mg/kg, po measured upto 24 hrs by LC-MS/MS analysis; format: ADME, organism-based; set-up: route oral, dose 10 mg/kg, time <=24; conditions: in vivo; outline: as §4
[9] = AUC (0 to infinity) in Sprague-Dawley rat at 10 mg/kg, po measured upto 24 hrs by LC-MS/MS analysis; format: ADME, organism-based; set-up: route oral, dose 10 mg/kg, time <=24; conditions: in vivo; outline: as §4
[10] = Apparent volume of distribution in Sprague-Dawley rat at 10 mg/kg, po measured upto 24 hrs by LC-MS/MS analysis; format: ADME, organism-based; conditions: in vivo, read-out: Vz/F; outline: as §4
[11] = MRT in Sprague-Dawley rat at 10 mg/kg, po measured upto 24 hrs by LC-MS/MS analysis; format: ADME, organism-based; conditions: in vivo; outline: as §4
MV4-11 [12] = experiment: Antitumor activity against human MV4-11 cells xenografted in Balb/c nude mouse assessed as tumor growth inhibition at 40 mg/kg, po administered daily for 21 days relative to control; format: functional; conditions: MV4-11, po, 504 h, time 21 day, read-out: TGI
Outline: (§5)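 Female BALB/c nude mice (6–8 weeks) given ~5 × 10^6 MV4-11 cells in 0.2 mL PBS into the flank; at 100–150 mm3 randomized (6/group) to vehicle (0.9% saline) or 40, 80, 120 mg/kg oral (hydrochloride salt) daily for 21 days. Volume = length × width²/2 every other day; GI% = [1 − (TVt − TV0)/(CVt − CV0)] × 100%.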

MV4-11 [13] = experiment: Antitumor activity against human MV4-11 cells xenografted in Balb/c nude mouse assessed as tumor growth inhibition at 80 mg/kg, po administered daily for 21 days relative to control; format: functional; conditions: MV4-11, po, 504 h, time 21 day, read-out: TGI; outline: as §5
[14] = target: WD repeat-containing protein 5 (Homo sapiens) (UniProt P61964); experiment: Binding affinity to WDR5 (unknown origin) assessed as change in entropy by isothermal titration calorimetry assay
[15] = target: T1, Histone-lysine N-methyltransferase 2A; experiment: Inhibition of MLL1 (unknown origin) in human MV4-11 cells assessed as decrease in H3Kme3 level at 1 to 10 uM measured after 7 days by Western blot analysis; format: cell-based; outline: as §1
MV4-11 [16] = experiment: Antitumor activity against human MV4-11 cells xenografted in Balb/c nude mouse assessed as tumor weight inhibition at 80 mg/kg, po administered daily for 21 days relative to control; format: functional; conditions: MV4-11, po, 504 h
Outline: (§6)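 MV4-11 flank xenografts (~5 × 10^6 cells) in female BALB/c nude mice, 6 per group; daily oral dosing (40, 80, 120 mg/kg) or saline vehicle for 21 days, then tumors excised and weighed.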

MV4-11 [17] = experiment: Antitumor activity against human MV4-11 cells xenografted in Balb/c nude mouse assessed as tumor weight inhibition at 120 mg/kg, po administered daily for 21 days relative to control; format: functional; conditions: MV4-11, po, 504 h; outline: as §6
[18] = target: T1, Histone-lysine N-methyltransferase 2A; experiment: Inhibition of MLL1 (unknown origin) histone methyltransferase activity assessed as inhibition of H3K4 methylation incubated for 30 mins by chemiluminescence assay

inhibition [1]: Active
IC50 [2]: 29 nM
IC50 (K562): > 100000 nM
IC50 [3]: > 100000 nM
IC50 [4]: > 100000 nM
half-life at 1 µM [5]: 1.1 h
CLH [6]: 15 µL/min/mg
Cmax [7]: 159 ng/mL
AUC(0-t) at 24 h [8]: 1320 ng·h/mL
AUC(0-inf) [9]: 1740 ng·h/mL
Vd/F [10]: 37.1 L/kg
MRT [11]: 5.42 h
-TdeltaS [14]: 2.51 kcal/mol
inhibition [15]: Active
IC50 [18]: 780 nM
Structure (SMILES): CN1CCN(c2cc(F)c(-c3ccc(C(=O)N(C)C)cc3)cc2Nc2ncnc(Cl)c2N)CC1
inhibition in vivo at 40 mg/kg (MV4-11 [12]): 39.4%
inhibition in vivo at 80 mg/kg (MV4-11 [13]): 53.6%
inhibition in vivo at 80 mg/kg (MV4-11 [16]): 51.6%
inhibition in vivo at 120 mg/kg (MV4-11 [17]): 56.8%
